Hck Nef HTS: blocks Nef-activated human Hck kinase. P08631. Recombinant Hck-YEEI plus Nef, Z-Lyte FRET kinase assay. inhibition, % at 20 µM. 220,000 tested, 0.68% active;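 active = Hck-Nef kinase inhibition above about 50%, limit read from the data; inactive = inhibition below that limit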;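 also: 0% = DMSO with Hck plus Nef and 100% = Hck alone without Nef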
p97 ATPase inh: blocks human p97 ATPase activity | P55072 | recombinant p97 ATPase, Kinase-Glo ATP luminescence, 3 h | inhibition, % at 8 µM | 220,000 tested, 0.42% active | AID 1481; in the data active = inhibition above about 15%;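 also: 0% = DMSO vehicle and 100% = wells lacking enzyme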
Calb biofilm kill: mixtures killing C. albicans biofilm. C. albicans biofilm persisters + clotrimazole, fluorescence viability; primary screen in compound mixtures of four per well. inhibition, % at 7.6 µM. 120,000 tested, 0.02% active;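 active = inhibition above 30.3% in the primary screen of four-compound pools, then above 30% when the compound was retested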;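 also: compounds exposed to preformed 24 h biofilms for 48 h; 0% = untreated biofilm control and 100% = clotrimazole plus chlorhexidine kill blank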
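Test system: C. albicans biofilms. Buffer or medium: RPMI/MOPS medium, pH 7.0. Timing: 48 h compound exposure at 37 °C. Technique: Alamar Blue fluorescence. Evaluation: percent inhibition of biofilm viability.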
PERK inhibitor: inhibitors of human PERK kinase; inhibition, % at 5.6 µM; AID 1416; 220,000 tested, 0.17% active; CHO PERK-DD fusion, SEAP luminescence translation reporter; Q9NZJ5;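 active = inhibition above the mean inhibition of all tested compounds plus 3 SD, set separately per screening campaign, cut at about 2.9% in these data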;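 also: PERK kinase domain activated by AP20187 dimerizer at 100 nM; 0% = DMSO with dimerizer and 100% = rapamycin at 8.4 µM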
14-3-3 Bad PPI: disrupts binding of bovine 14-3-3 zeta to phospho-Bad peptide. TR-FRET 14-3-3zeta/Dy647-pBad peptide displacement, 1 h. inhibition, % at 21.7 µM. 220,000 tested, 0.71% active;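 active = inhibition above about 70%, limit read from the data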;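 also: 0% = full 14-3-3 plus peptide FRET controls and 100% = background without 14-3-3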
eIF4E 4G PPI: eIF4E/eIF4G interaction inhibition in translation initiation. TR-FRET eIF4E-eIF4GI(517-606) binding, 2 h. 220,000 tested, 0.37% active. AID 782. inhibition, % at 21.7 µM. P63073+Q04637;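 active = inhibition above about 30%, limit read from the data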;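 also: 0% = full FRET control wells and 100% = background wells lacking eIF4GI fragment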
* hit, by the source's call; [ ] = remark or other dose. A selection: hits, their analogues and other compounds. The true share with any hit is near 2.2%.

For CCc1ccc(NC(=S)NC(=O)CC(C)C)cc1 the results were Hck Nef HTS 1, p97 ATPase inh 0, Calb biofilm kill 17, PERK inhibitor 1, 14-3-3 Bad PPI -12 and eIF4E 4G PPI 4.
For C/C(=N\NC(=O)C1=NNC(=O)C1C)c1cccs1 (stereo not drawn) the results were Hck Nef HTS 26, p97 ATPase inh -16, Calb biofilm kill 19, PERK inhibitor 0, 14-3-3 Bad PPI -13 and eIF4E 4G PPI 5.
For CC/C(=N/OC(=O)c1cccc(C)c1)C(=O)c1cccs1 the results were Hck Nef HTS -9, p97 ATPase inh 2, Calb biofilm kill 7, PERK inhibitor 0, 14-3-3 Bad PPI 10 and eIF4E 4G PPI 5.
`c1ccc(CCNc2nc(-c3ccccn3)nc3ccccc23)cc1` gave Hck Nef HTS 6, p97 ATPase inh 4, Calb biofilm kill 19, PERK inhibitor -2, 14-3-3 Bad PPI -9 and eIF4E 4G PPI -3.
For O=C(NC1CCSC1)c1cccc(Cl)c1 (stereo not drawn) the results were Hck Nef HTS -4, p97 ATPase inh 7, Calb biofilm kill -6, PERK inhibitor 1, 14-3-3 Bad PPI -4 and eIF4E 4G PPI 5.
For COc1ccccc1NC(=S)NC1CC2CCC1C2 (stereo not drawn) the results were Hck Nef HTS 26, p97 ATPase inh 2, Calb biofilm kill 10, PERK inhibitor 1, 14-3-3 Bad PPI 7 and eIF4E 4G PPI -8.
For Cc1ccc(N=Cc2nc(-c3ccc(C)cc3)oc2O)cc1 the results were Hck Nef HTS 6, p97 ATPase inh -1, Calb biofilm kill 10, PERK inhibitor 1, 14-3-3 Bad PPI 0 and eIF4E 4G PPI 66*.
Screening COc1ccc(C(=O)OCC[N+]2(C)CCOCC2)cc1 returned Hck Nef HTS 18, p97 ATPase inh -3, Calb biofilm kill 13, PERK inhibitor 0, 14-3-3 Bad PPI 41 and eIF4E 4G PPI 31*.
For O=C1CCCC(=O)C1CS(=O)(=O)c1ccccc1 the results were Hck Nef HTS 30, p97 ATPase inh 2, Calb biofilm kill 7, PERK inhibitor 0, 14-3-3 Bad PPI -10 and eIF4E 4G PPI 8.
CCOc1cc(C(N)=O)cc(Br)c1OC was read as Hck Nef HTS 7, p97 ATPase inh 5, Calb biofilm kill 13, PERK inhibitor 4.9*, 14-3-3 Bad PPI 4 and eIF4E 4G PPI -5.
Screening CCCNC(=S)N1CC2(C)CN(C(=O)C(=O)OC)CC(C)(C1)C2=O returned Hck Nef HTS 21, p97 ATPase inh 3, Calb biofilm kill 7, PERK inhibitor 0, 14-3-3 Bad PPI -16 and eIF4E 4G PPI 0.
`O=C1C(=Cc2cccn2-c2ccccc2)C(=O)c2ccccc21` gave Hck Nef HTS 13, p97 ATPase inh 4, Calb biofilm kill 2, PERK inhibitor 0, 14-3-3 Bad PPI 82*[fluorescence artefact?] and eIF4E 4G PPI -10.
`COc1cccc(NC(=O)CCSc2ccc(C)cc2)c1` gave Hck Nef HTS 3, p97 ATPase inh -2, Calb biofilm kill 13, PERK inhibitor 0, 14-3-3 Bad PPI -22 and eIF4E 4G PPI 5.
For O=S(=O)(O)c1ccc(N2N=C(c3ccccc3)CC2c2ccccc2)cc1 (stereo not drawn) the results were Hck Nef HTS 85*, p97 ATPase inh 2, Calb biofilm kill 10, PERK inhibitor 1, 14-3-3 Bad PPI 13 and eIF4E 4G PPI 5.
Cc1c(NC(=O)c2ccc3c(c2)C(=O)N(Cc2ccco2)C3=O)cccc1C(=O)O was read as Hck Nef HTS 23, p97 ATPase inh 5, Calb biofilm kill 11, PERK inhibitor 1, 14-3-3 Bad PPI -7 and eIF4E 4G PPI -3.
Screening O=C(N/N=C/c1ccc(O)cc1)c1cccc(N/N=C/c2ccc(O)cc2)c1 returned Hck Nef HTS 7, p97 ATPase inh 17*, Calb biofilm kill 18, PERK inhibitor 2, 14-3-3 Bad PPI -2 and eIF4E 4G PPI 0.
Screening COC(=O)C1=CN(Cc2ccc(OC)cc2)C=C(C(=O)OC)C1c1ccsc1 returned Hck Nef HTS 7, p97 ATPase inh 1, Calb biofilm kill 18, PERK inhibitor 0, 14-3-3 Bad PPI -1 and eIF4E 4G PPI 4.
Screening CC1CCCCC1NCC(=O)Nc1ccccc1-c1ccccc1 (stereo not drawn) returned Hck Nef HTS 10, p97 ATPase inh -8, Calb biofilm kill 4, PERK inhibitor -1, 14-3-3 Bad PPI 71* and eIF4E 4G PPI -5.
Screening C/C=C\C=C/C(=O)Nc1cccc(C2=NOC3(C2)C[C@@H](C(N)=O)N(C(=O)/C=C/CC)C3)c1 (stereo partly drawn) returned Hck Nef HTS -1, Calb biofilm kill 13, 14-3-3 Bad PPI -4 and eIF4E 4G PPI 75*.
`Nc1ccc(C(=O)N/N=C\c2cc(N=Nc3cccc4ccccc34)ccc2O)cc1` gave Hck Nef HTS 3, p97 ATPase inh 3, PERK inhibitor 0, 14-3-3 Bad PPI 77*[fluorescence artefact?] and eIF4E 4G PPI -36.
Screening O=S(=O)(c1ccccc1)N1CCN(S(=O)(=O)c2ccccc2)C1 returned Hck Nef HTS -1, p97 ATPase inh 2, PERK inhibitor -1, 14-3-3 Bad PPI -7 and eIF4E 4G PPI -1.
`COC(=O)Cn1c2ccccc2c2nc(C)sc21` gave Hck Nef HTS 1, p97 ATPase inh 0, PERK inhibitor 0, 14-3-3 Bad PPI -15 and eIF4E 4G PPI -13.
Screening CC(C)(C)c1nc(CN2CCOCC2)cc(CN2CCOCC2)c1O returned Hck Nef HTS 2, p97 ATPase inh -1, PERK inhibitor -2, 14-3-3 Bad PPI 79* and eIF4E 4G PPI 8.
Screening COC(=O)C1=CN(Cc2cccs2)C=C(C(=O)OC)C1c1ccc(OC)cc1OC returned Hck Nef HTS 68*, p97 ATPase inh 1, Calb biofilm kill 11, PERK inhibitor -1, 14-3-3 Bad PPI -9 and eIF4E 4G PPI -2.
Screening O=C(N/N=C/C(Cl)=C/c1ccc([N+](=O)[O-])cc1)C(=O)Nc1ccc(C(=O)O)cc1 returned Hck Nef HTS 75*, p97 ATPase inh 5, Calb biofilm kill 11, PERK inhibitor 0, 14-3-3 Bad PPI 0 and eIF4E 4G PPI -1.
O=c1c2oc3nc4c(cc3c2ncn1CCCc1ccccc1)CCCC4 was read as Hck Nef HTS 3, p97 ATPase inh 2, Calb biofilm kill 15, PERK inhibitor -1, 14-3-3 Bad PPI -2 and eIF4E 4G PPI -2.
CCN(CC)S(=O)(=O)c1ccc(N2CCOCC2)c(NC(=S)NC(=O)c2ccco2)c1 was read as Hck Nef HTS 6, p97 ATPase inh 3, Calb biofilm kill -1, PERK inhibitor -2, 14-3-3 Bad PPI -3 and eIF4E 4G PPI 2.
CCOc1ccc(C2C(C(=O)OC)=CN(CCOC)C=C2C(=O)OC)cc1 was read as Hck Nef HTS 58*, p97 ATPase inh -5, PERK inhibitor -1, 14-3-3 Bad PPI -15 and eIF4E 4G PPI 0.
